Non-standard residues stand in square brackets, D forms with d. Residues, ends and D or L forms follow the SMILES beside them. Groups on a side chain read outwards from the residue. ξ: configuration not given here. *: point of attachment. Phe(4-Br) = N[C@@H](Cc1ccc(Br)cc1)C(=O)O; Phe(4-Cl) = N[C@@H](Cc1ccc(Cl)cc1)C(=O)O; Phe(4-NH2) = Nc1ccc(C[C@H](N)C(=O)O)cc1; 2Nal = N[C@@H](Cc1ccc2ccccc2c1)C(=O)O; hArg = N=C(N)NCCCC[C@H](N)C(=O)O; hPhe = N[C@@H](CCc1ccccc1)C(=O)O; Cha = N[C@@H](CC1CCCCC1)C(=O)O; Phg = N[C@H](C(=O)O)c1ccccc1; Nle = CCCC[C@H](N)C(=O)O; Dab = NCC[C@H](N)C(=O)O; Nva = CCC[C@H](N)C(=O)O; Dap = NC[C@H](N)C(=O)O; ξDab = NCCC(N)C(=O)O; ξDap = NCC(N)C(=O)O; Bn = c1ccc(C*)cc1
Columns and labels:
[1] = biological target: T1, Human immunodeficiency virus type 1 protease (Human immunodeficiency virus 1, UniProt Q72874, L90M); assay: Inhibition of HIV1 HXB2 protease L90M mutant at 100 uM
How it was run: (§1)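 Mutant HIV-1 HXB2 protease clones (I84V, L90M, or I84V+L90M), 70 ng per 100 µL reaction. Buffer: 0.1 M acetic acid, 1.1 M NaCl, pH 5.0. Enzyme preincubated 10 min at 37 °C with hexapeptide (11 twofold dilutions from 100 µM). Substrate (2.25 µg) then added and reacted 30 min at 37 °C. Fluorescence read every 60 s (ex 355/em 490 nm) against a no-inhibitor control.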

[2] = Inhibition of HIV1 HXB2 protease […], L90M mutant at 100 uM; set-up: species or system Human immunodeficiency virus 1; how it was run: as §1
[3] = Inhibition of HIV1 HXB2 protease […] mutant at 100 uM; set-up: species or system Human immunodeficiency virus 1; how it was run: as §1
Protease [4] = biological target: T2, Protease (Human immunodeficiency virus 1, UniProt Q9YQ12); assay: Inhibition of wild type HIV1 HXB2 protease at 100 uM
T2 sequence (Q9YQ12 whole entry): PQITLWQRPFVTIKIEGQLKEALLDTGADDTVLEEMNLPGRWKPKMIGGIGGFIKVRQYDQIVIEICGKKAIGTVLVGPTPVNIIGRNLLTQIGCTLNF

Protease [5] = biological target: T2, Protease; assay: Inhibition of wild type HIV1 HXB2 protease
How it was run: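 HXB2 HIV-1 protease clone (35 ng per 100 µL) in 0.1 M acetic acid, 1.1 M NaCl, pH 5.0. Hexapeptide was preincubated with enzyme for 10 min at 37 °C. Substrate (2.25 µg) was then added and fluorescence (ex 355/em 490 nm) read over 30 min at 37 °C. Eleven twofold dilutions from 100 µM; 1 mM stocks in DMSO/water 1:2. Protease-plus-substrate control without inhibitor.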

[6] = Inhibition of HIV1 HXB2 protease 184V mutant; set-up: species or system Human immunodeficiency virus 1; how it was run: as §1
[7] = Inhibition of HIV1 HXB2 protease […], L90M mutant; set-up: species or system Human immunodeficiency virus 1; how it was run: as §1
[8] = biological target: T1, Human immunodeficiency virus type 1 protease; assay: Inhibition of HIV1 HXB2 protease L90M mutant; how it was run: as §1

| SMILES | Ki [1] | Ki [2] | Ki [3] | Ki (Protease [4]) | Ki (Protease [5]) | Ki [6] | Ki [7] | Ki [8] |
| --- | --- | --- | --- | --- | --- | --- | --- | --- |
| CC(=O)N[C@@H](Cc1ccc(O)cc1)C(=O)N[C@@H](C)C(=O)N[C@H](C(=O)N1CCC[C@H]1C(=O)NCC(=O)N[C@H](C(=O)O)[C@H](C)O)[C@H](C)O | Not Active | Not Active | Not Active | Not Active |  |  |  |  |
| CC(=O)N[C@@H](C)C(=O)N[C@@H](Cc1cnc[nH]1)C(=O)N[C@@H](Cc1ccc(O)cc1)C(=O)N[C@@H](C)C(=O)N[C@H](C(=O)N[C@@H](Cc1cnc[nH]1)C(=O)O)[C@@H](C)O (Ac-AHYATH-OH) | Not Active | Not Active | Not Active | Not Active |  |  |  |  |
| CC(=O)N[C@@H](CC(=O)O)C(=O)NCC(=O)NCC(=O)N[C@@H](C)C(=O)N[C@@H](CC(C)C)C(=O)N[C@@H](CO)C(=O)O (Ac-DGGALS-OH) | Not Active | Not Active | Not Active | Not Active |  |  |  |  |
| CC(=O)NCC(=O)N[C@H](C(=O)N[C@@H](C)C(=O)N[C@@H](Cc1ccc(O)cc1)C(=O)N[C@@H](CO)C(=O)N[C@@H](CS)C(=O)O)[C@@H](C)O (Ac-GTAYSC-OH) | Not Active | Not Active | Not Active | Not Active |  |  |  |  |
| CC(=O)N1CCC[C@H]1C(=O)N[C@@H](Cc1ccc(O)cc1)C(=O)N[C@@H](C)C(=O)NCC(=O)N[C@@H](C)C(=O)N[C@@H](CCC(N)=O)C(=O)O (Ac-PYAGAQ-OH) | Not Active | Not Active | Not Active | Not Active |  |  |  |  |
| CC(=O)N[C@@H](CO)C(=O)N1CCC[C@H]1C(=O)N[C@@H](C)C(=O)N[C@H](C(=O)N[C@@H](CCC(=O)O)C(=O)N[C@@H](C)C(=O)O)[C@@H](C)O (Ac-SPATEA-OH) | Not Active | Not Active | Not Active | Not Active |  |  |  |  |
| CC(=O)N[C@@H](CO)C(=O)N[C@H](C(=O)N[C@@H](CCCNC(=N)N)C(=O)N[C@@H](CS)C(=O)N[C@@H](CO)C(=O)N[C@@H](Cc1c[nH]c2ccccc12)C(=O)O)C(C)C (Ac-SVRCSW-OH) | Not Active | Not Active | Not Active | Not Active |  |  |  |  |
| CC(=O)N[C@H](C(=O)N[C@@H](C)C(=O)N[C@@H](C)C(=O)NCC(=O)N[C@@H](CCCNC(=N)N)C(=O)N[C@H](C(=O)O)[C@@H](C)O)[C@@H](C)O (Ac-TAAGRT-OH) | Not Active | Not Active | Not Active | Not Active |  |  |  |  |
| CC(=O)N[C@H](C(=O)N[C@@H](CC(N)=O)C(=O)N[C@H](C(=O)N[C@H](C(=O)N[C@@H](C)C(=O)N[C@@H](CC(=O)O)C(=O)O)[C@@H](C)O)[C@@H](C)O)[C@@H](C)O (Ac-TNTTAD-OH) | Not Active | Not Active | Not Active | Not Active |  |  |  |  |
| CC[C@H](C)[C@H](NC(=O)[C@H](Cc1cnc[nH]1)NC(=O)[C@H](C)NC(=O)[C@H](CO)NC(=O)[C@H](CCCNC(=N)N)NC(=O)[C@@H](NC(C)=O)C(C)C)C(=O)O (Ac-VRSAHI-OH) | Not Active | Not Active | Not Active | Not Active |  |  |  |  |
| CCC[C@H](NC(=O)[C@H](Cc1ccc(O)cc1)NC(=O)[C@H](CCCCNC(=N)N)NC(=O)[C@H](CCSC)NC(=O)[C@@H](NC(=O)[C@@H](N)Cc1ccc2ccccc2c1)C(C)C)C(=O)O (H-[2Nal]VM[hArg]Y[Nva]-OH) |  |  |  |  | 5.4 µM | 19.9 µM | 7.5 µM | 6.9 µM |
| CCCC[C@H](NC(=O)[C@H](Cc1ccc(OCc2ccccc2)cc1)NC(=O)[C@H](Cc1ccc(N)cc1)NC(=O)[C@H](CCCCN)NC(=O)[C@H](CC1CCCCC1)NC(=O)[C@@H](N)Cc1ccc2ccccc2c1)C(=O)O (H-[2Nal][Cha]K[Phe(4-NH2)]Y(Bn)[Nle]-OH) |  |  |  |  | 24.1 µM | 31.6 µM | 56 µM | 9.2 µM |
| CSCC[C@H](NC(=O)[C@H](CC1CCCCC1)NC(=O)[C@@H](N)Cc1ccc2ccccc2c1)C(=O)N[C@@H](CCC(=O)O)C(=O)N[C@H](C(=O)N[C@@H](CC1CCCCC1)C(=O)O)c1ccccc1 (H-[2Nal][Cha]ME[Phg][Cha]-OH) |  |  |  |  | 5.5 µM | 3.9 µM | 2.7 µM | 2.4 µM |
| CCCC[C@H](NC(=O)[C@@H](N)Cc1ccc2ccccc2c1)C(=O)NCC[C@H](N)C(=O)N[C@@H](CCC(=O)O)C(=O)N[C@@H](CCc1ccccc1)C(=O)N[C@@H](CCC)C(=O)O (H-[Dab]([Nle-2Nal])E[hPhe][Nva]-OH) |  | Not Active | Not Active |  | 22 µM |  |  | 16.7 µM |
| CC(C)C[C@H](NC(=O)[C@H](Cc1ccccc1)NC(=O)[C@H](CCCCNC(=N)N)NC(=O)[C@@H](N)CNC(=O)[C@H](CC1CCCCC1)NC(=O)[C@@H](N)CCc1ccccc1)C(=O)O (H-[Dap]([Cha-hPhe])[hArg]FL-OH) |  | Not Active | Not Active |  | 4.6 µM |  |  | 26.5 µM |
| CCC[C@H](NC(=O)[C@H](Cc1ccc2ccccc2c1)NC(=O)[C@H](CCCCNC(=N)N)NC(=O)[C@@H](N)CNC(=O)[C@H](CCC)NC(=O)[C@@H](N)CCc1ccccc1)C(=O)O (H-[Dap]([Nva-hPhe])[hArg][2Nal][Nva]-OH) |  |  |  |  | 5.2 µM | 13.3 µM | 15.7 µM | 23.6 µM |
| NC(CCNC(=O)[C@H](CC1CCCCC1)NC(=O)[C@@H](N)Cc1ccc(Cl)cc1)C(=O)N[C@@H](CCC(=O)O)C(=O)N[C@@H](Cc1ccccc1)C(=O)N[C@@H](CC1CCCCC1)C(=O)O (stereo not given in full) (H-[ξDab]([Cha-Phe(4-Cl)])EF[Cha]-OH) |  | Not Active | Not Active |  | 3.8 µM |  |  | 31.1 µM |
| N=C(N)NCCC[C@H](NC(=O)C(N)CCNC(=O)[C@H](CC1CCCCC1)NC(=O)[C@@H](N)CCc1ccccc1)C(=O)N[C@@H](CCc1ccccc1)C(=O)N[C@@H](CC1CCCCC1)C(=O)O (stereo not given in full) (H-[ξDab]([Cha-hPhe])R[hPhe][Cha]-OH) |  | Not Active | Not Active |  | 2 µM |  |  | 47.4 µM |
| CCC[C@H](NC(=O)[C@H](Cc1ccc2ccccc2c1)NC(=O)[C@H](CCC(=O)O)NC(=O)C(N)CNC(=O)[C@H](CC1CCCCC1)NC(=O)[C@@H](N)Cc1ccc2ccccc2c1)C(=O)O (stereo not given in full) (H-[ξDap]([Cha-2Nal])E[2Nal][Nva]-OH) |  |  |  |  | 12 µM | 20.7 µM | 20.8 µM | 9.7 µM |
| CC(C)C[C@H](NC(=O)[C@H](Cc1ccc(Br)cc1)NC(=O)[C@H](CCC(=O)O)NC(=O)C(N)CNC(=O)[C@H](CC1CCCCC1)NC(=O)[C@@H](N)Cc1ccc(Cl)cc1)C(=O)O (stereo partly drawn) (H-[ξDap]([Cha-Phe(4-Cl)])E[Phe(4-Br)]L-OH) |  |  |  |  | 5.5 µM | 37.7 µM | 34.6 µM | 15.7 µM |

— ChEMBL document CHEMBL1155257, “Proteochemometrics mapping of the interaction space for retroviral proteases and their substrates” (Bioorg Med Chem, 2009)
